An excerpt weighted towards active compounds, which were near 3% of everything screened.
HTR1A agonist: activates the human 5-HT1a serotonin receptor; CHO 5-HT1a Ga15 NFAT-bla reporter, FRET ratio; 0% basal, 100% maximal reference agonist; activation, % at 10 µM; 65,000 tested, 0.56% active; AID 567;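 active = activation above the screen-wide mean activation plus 3 SD, cut at about 19% in these data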;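 also: 0% = DMSO wells and 100% = 5-CT at EC100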
5-HT1A blocker: antagonists of human 5-HT1a serotonin receptor; 62,000 tested, 0.68% active; CHO 5-HT1a Ga15 NFAT-bla reporter, antagonist mode; inhibition, % at 10 µM; P08908;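 active = inhibition above the mean of all tested compounds plus 3 SD, cut at about 43% in these data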;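 also: receptor stimulated by 5-CT agonist at 100 nM near EC80; beta-lactamase reporter measured by ratiometric fluorescence of a cleavable substrate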
5HT1E ag: activates the human 5-HT1E serotonin receptor; P28566; AID 574; CHO 5-HT1E Ga15 NFAT-bla reporter, FRET; 0% DMSO wells, 100% control agonist wells; 65,000 tested, 0.69% active; activation, % at 6 µM;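 active = activation above a set limit, the screen-wide mean activation plus 3 SD, cut at about 8.5% in these data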;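 also: 100% = positive control agonist at 1 µM giving full maximal response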
Target sequence (P28566 whole entry, looked up): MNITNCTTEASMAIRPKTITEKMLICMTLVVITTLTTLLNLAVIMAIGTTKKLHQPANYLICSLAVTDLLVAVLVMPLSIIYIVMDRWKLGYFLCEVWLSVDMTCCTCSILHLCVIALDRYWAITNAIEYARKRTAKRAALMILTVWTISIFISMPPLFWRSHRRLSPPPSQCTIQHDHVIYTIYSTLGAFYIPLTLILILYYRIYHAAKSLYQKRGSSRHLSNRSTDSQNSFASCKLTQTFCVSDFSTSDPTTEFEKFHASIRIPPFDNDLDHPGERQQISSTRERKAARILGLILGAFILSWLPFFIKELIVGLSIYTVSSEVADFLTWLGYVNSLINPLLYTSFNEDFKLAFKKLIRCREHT
S1P3 agonist: S1P3 (human) receptor agonism; AID 373; S1P3 NFAT-BLA reporter cells, FRET ratio; relative to 1 µM S1P, basal subtracted; Q99500; 60,000 tested, 0.1% active; activation, % at 4.5 µM;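 active = activation above the screen-wide mean plus 3 SD, cut at about 4.5% in these data, passing the limit was not always enough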
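material = human S1P3 NFAT-BLA reporter CHO cells | schedule = 4 h compound at 37 °C, 2 h substrate at RT | measured by = fluorescent BLA substrate, ex 405 nm, em 460/535 nm ratio | controls = 1 µM S1P reference | replication = primary once, confirmation triplicate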
S1P1 ag-PAM: agonists and agonism potentiators of human S1P1 receptor. 56,000 tested, 0.57% active. S1P1 CRE-bla cells, forskolin, beta-lactamase FRET, potentiator mode; S1P1 agonist co-added at EC20, 2 nM; 100% = saturating reference agonist, 0% = basal. AID 449. activation, % at 9.5 µM;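 active = activation above a cutoff set at the mean activation of all tested compounds plus 3 SD, cut at about 54% in these data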;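 also: forskolin at 4 µM as EC80 and the EC20 agonist is SEW2871; 100% = SEW2871 at its EC100 plus forskolin at EC80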
HTR1E antagonist: antagonists of human 5-HT1E serotonin receptor; 65,000 tested, 0.99% active; inhibition, % at 6 µM; P28566; CHO 5-HT1E Ga15 NFAT-bla reporter, FRET, antagonist;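 active = inhibition above a set limit, the mean inhibition across every tested compound plus 3 SD, cut at about 29% in these data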;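 also: signal is the 460 over 535 nm emission ratio of beta-lactamase substrate; 0% = agonist plus DMSO wells and 100% = wells without agonist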
Active calls of the source: *; . = no result given.

SMILES	HTR1A agonist	5-HT1A blocker	5HT1E ag	S1P3 agonist	S1P1 ag-PAM	HTR1E antagonist
COCCN(C(=O)Cc1cccs1)c1nnc(-c2cccnc2)s1	-1.8	-13.2	-0.6	-0.4	23.9	2.7
COC(=O)CNc1nc(C2CC2)nc2c1nnn2Cc1ccccc1Cl	-2.2	5.0	-0.1	-1.8	4.7	11.4
CCc1oc2ccccc2c1C(=O)c1cc(Br)c(O)c(Br)c1	-1.5	.	-0.8	-1.9	67.7*	-1.9
O=C(c1cc(-c2ccco2)on1)N1CCN(C(c2ccccc2)c2ccccc2)CC1	-5.0	42.6*	0.4	0.1	59.8*	-15.5
COc1ccc(-c2nc(-c3ccc(Br)o3)no2)cc1OC	0.6	18.2	-1.1	0.3	82.4*	25.6
O=C(NCCN1CCCCCC1)c1ccc(N2CCCC2=O)cc1	-5.5	-3.7	0.3	1.1	-13.6	-2.7
Nc1nonc1-c1nc2ccccc2n1Cc1ccc(F)cc1Cl	-3.4	62.7*	0.3	-0.6	1.0	18.5
COc1ccccc1-c1nc(-c2ccc(Br)cc2)no1	-4.3	13.7	-0.4	-1.6	78.4*	6.3
CCOC(=O)CN(C(=O)CSc1nnc(COc2ccc(OC)cc2)n1C)c1ccccc1	0.5	4.9	-0.1	-1.8	0.7	-7.5
CC/C(=C\C(=O)c1cccnc1)Nc1ccc(C)c(C)c1	-3.3	1.6	-0.4	0.7	5.3	-3.3
COc1cccc(NC(=O)CCS(=O)(=O)c2cccs2)c1	1.7	-0.7	-0.7	-0.4	5.8	-5.0
COC(=O)c1[nH]c2c(c1C)C(=O)CC(c1cccs1)C2 (stereo not given)	-4.0	39.2	-0.4	-0.6	-2.4	57.5*
Cc1ccc(Nc2nc(C)c(CCC(C)C)c(=O)[nH]2)cc1	-3.7	-9.1	1.3	-0.9	8.1	-2.5
CCOc1ccc2nc3c(cc2c1)CN(CCCO)C(=NCCOC)S3	2.3	-15.2	0.9	0.2	9.5	-2.1
Nc1nc2c3ccccc3nc(Cc3ccccc3)n2n1	-1.3	-11.0	0.4	-0.1	-35.0	8.6
CCCC(=O)N1CCN(c2ccc(NC(=O)c3cc4ccccc4o3)cc2Cl)CC1	-1.7	16.8	1.7	-0.6	65.5*	44.4*
CCC1(C)Cc2c(sc3c2c(=O)n(C)c2nnc(SCC(=O)c4ccc(Cl)cc4)n32)CO1 (stereo not given)	3.6	.	-1.0	-2.1	-6.5	12.0
Cc1ncc(CO)c2c1OC(C)(C)OC2	26.7*	2.5	-1.1	-0.8	-13.5	3.6
O=C(CSc1nnc(-c2c[nH]c3ccccc23)o1)N1c2ccccc2CCc2ccccc21	2.3	32.1	-0.3	0.0	56.5	-1.1
CC(C)Oc1ccccc1C1CC(=O)Nc2cc3c(cc21)OCCO3 (stereo not given)	-4.9	50.1*	-1.1	-2.3	-23.9	62.6*
Cc1ccnc(NC(=O)c2cc(S(=O)(=O)N3CCCCC3)ccc2Cl)c1	1.4	-6.7	1.4	.	.	-1.2
CC1CCN(C(=O)CSc2nnc(Cc3cc(=O)[nH]c(=O)[nH]3)n2-c2ccc(Cl)cc2)CC1	-0.3	-7.0	0.5	1.2	10.1	-17.6
O=C(CSc1nnc(-c2ccc(OC(F)F)cc2)o1)NC(=O)NCc1ccco1	-2.2	-6.3	-0.5	0.3	-27.9	4.4
CCN1CCN(c2ncc(C(=O)Nc3cc(Cl)ccc3OC)c3ccccc23)CC1	0.0	-9.7	40.2*	-0.7	21.8	20.1
Cc1ccc(CN2C(=O)CCC2C(=O)NC(C)C)cc1 (stereo not given)	-1.7	-5.2	-0.7	-0.1	-3.6	0.2
CC1=CCC2C(=O)N(c3ccc(Br)cc3C)C(=O)C2C1 (stereo not given)	0.0	0.8	-0.3	-0.9	-14.9	-6.6
N#Cc1sc2nc3c(c(-c4ccco4)c2c1N)CCCC3	-2.4	-19.6	1.4	-0.9	-71.3	30.7*
